# Data: ChEMBL document CHEMBL1139996, “Synthesis, bioactivity, theoretical and molecular docking study of 1-cyano-N-substituted-cyclopropanecarboxamide as ketol-acid reductoisomerase inhibitor” (Bioorg Med Chem Lett, 2007)
# Tested on: Oryza sativa
# Test: Inhibition of rice KARI at 200 ppm
# In short: (§1)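 Activity followed as the decrease in A340 at 30 °C. Reaction mix: 0.2 mM NADPH, 1 mM MgCl2, substrate (2-acetolactate or hydroxypyruvate) and inhibitor as required, in 0.1 M Tris–HCl, pH 8.0. Reaction started by adding enzyme. In inhibitor preincubation runs, substrate was added last instead.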
row,Compound,inhibition
1,N#CC1(C(=O)Nc2cccc(C(F)(F)F)c2)CC1,0%
2,N#CC1(C(=O)Nc2cc(Cl)c(Cl)cc2Cl)CC1,0%
3,N#CC1(C(=O)Nc2ccc(Cl)cc2)CC1,93.9%
4,COc1ccc(NC(=O)C2(C#N)CC2)cc1,3.95%
5,N#CC1(C(=O)O)CC1,100%
6,N#CC1(C(=O)Nc2cccc(Cl)c2)CC1,0%
7,Cc1ccc(NC(=O)C2(C#N)CC2)cc1,61.2%
8,N#CC1(C(=O)NCCO)CC1,98.9%
9,N#CC1(C(=O)Nc2ccccc2)CC1,77.2%
10,N#CC1(C(=O)Nc2ccc(Br)cc2)CC1,32.2%
11,N#CC1(C(=O)Nc2cccc(Br)c2)CC1,17.2%
12,Cc1ccccc1NC(=O)C1(C#N)CC1,100%
13,N#CC1(C(=O)Nc2ccc(Cl)cc2Cl)CC1,97%
14,N#CC1(C(=O)Nc2ccccc2C(F)(F)F)CC1,0%
15,CCOC(=O)C1(C#N)CC1,0%
16,N#CC1(C(=O)Nc2ccc(C(F)(F)F)cc2)CC1,0%

# Molecular target: not listed separately
# Test: Inhibition of rice KARI
# Set-up: species or system Oryza sativa
# In short: as §1
row,Compound,Ki
1,N#CC1(C(=O)O)CC1,95.3 µM
2,Cc1ccc(NC(=O)C2(C#N)CC2)cc1,> 300 µM
